These results are taken from ChEMBL document CHEMBL4680257, “Discovery of novel NF-кB inhibitor based on scaffold hopping: 1,4,5,6,7,8-hexahydropyrido[4,3-d]pyrimidine” (Eur J Med Chem, 2020).

Series [1] has as its system RAW264.7. The experiment in a line: Antiinflammatory activity against mouse RAW264.7 cells assessed as LPS-induced TNF-alpha at 30 uM pretreated for 2 hrs followed by LPS stimulation and measured after 22 hrs by ELISA (reference value: 0 %). Type of series: functional. The conditions noted are these: time 24 hrs. The gist of the method: (§1)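 Mouse RAW264.7 macrophages were pretreated with compound for 2 h, then stimulated with LPS (1.0 µg/mL) for 22 h. Culture medium was centrifuged at 1000 rpm for 10 min, and secreted TNF-α and IL-6 were each quantified by ELISA kit. Inhibition rates are means of three replicates.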
(An ELISA detects its analyte on a solid surface through an enzyme-linked reagent.)

Series [2] relates to RAW264.7. The experiment in a line: Antiinflammatory activity against mouse RAW264.7 cells assessed as LPS-induced IL-6 at 30 uM pretreated for 2 hrs followed by LPS stimulation and measured after 22 hrs by ELISA (reference value: 0 %). The conditions noted are these: time 24 hrs. Type of series: functional. The method, boiled down:
as §1

The test system of the next series is HepG2. As to the kind of experiment: Cytotoxicity against human HepG2 cells assessed as reduction in cell viability incubated for 24 hrs by MTT assay. Type of series: functional, cell-based. The settings on record: HepG2, 24 h. The method, boiled down: (§2)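 Cells kept at 37 °C in 5% CO₂. HepG2 grown in DMEM with 10% serum; HHL-5, LO2 and SMMC-7721 in 1640 medium with 10% serum. Seeded, grown 24 h, then exposed 24 h to 10, 5, 2.5, 1.25, 0.625 and 0.3125 µg/mL. MTT (5 mg/mL) added for 4 h at 37 °C; formazan dissolved in DMSO, OD read at 570 nm. IC50 averaged from three replicates.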
Background: Formazan colour is commonly taken as a measure of viable cells.

Another series has as its system SMMC-7721. The experiment in a line: Cytotoxicity against human SMMC-7721 cells assessed as reduction in cell viability incubated for 24 hrs by MTT assay. Type of series: functional, cell-based. The settings on record: SMMC-7721, 24 h. The method, boiled down:
as §2

Series [3] in a line: Cytotoxicity against human HHL-5 cells assessed as reduction in cell viability incubated for 24 hrs by MTT assay. Type of series: cell-based. The conditions noted are these: HHL-5, 24 h. The gist of the method:
as §2

In the next series the test system is L02. As to the kind of experiment: Cytotoxicity against human L02 cells assessed as reduction in cell viability incubated for 24 hrs by MTT assay. Type of series: cell-based. The conditions noted are these: L02, 24 h. The gist of the method:
as §2

The test system of series [4] is RAW264.7. The experiment in a line: Cytotoxicity against mouse RAW264.7 cells assessed as reduction in cell viability at 5 uM incubated for 24 hrs by MTT assay. Type of series: cell-based. The conditions noted are these: raw264.7, 24 h.
The subject of series [5] is RAW264.7. As to the kind of experiment: Antiinflammatory activity against mouse RAW264.7 cells assessed as LPS-induced TNF-alpha at 5 uM pretreated for 2 hrs followed by LPS stimulation and measured after 22 hrs by ELISA (reference value: 0 %). Type of series: functional. The settings on record: time 24 hrs.
Series [6] has as its system RAW264.7. The experiment in a line: Antiinflammatory activity against mouse RAW264.7 cells assessed as LPS-induced IL-6 at 5 uM pretreated for 2 hrs followed by LPS stimulation and measured after 22 hrs by ELISA relative to control (reference value: 0 %). Type of series: functional. The conditions noted are these: time 24 hrs.

As to `S=C(S)N1CCCC1` [PYRROLIDINE DITHIOCARBAMATE], the inhibition (usually the percentage by which the read-out fell short of the control) at 30 µM in the series with RAW264.7 [1] worked out at 66.5%; in the series with RAW264.7 [2], 56.9%.

As to `Cl.NC1=NC(c2ccc(F)cc2)C2=C(N1)/C(=C/c1ccc(F)cc1)CN(S(=O)(=O)c1ccc(C(F)(F)F)cc1)C2` (centres undefined), the IC50 (as a rule, the concentration needed to halve the response being measured) in the series on HepG2 amounted to 3.3 µM; in the series on SMMC-7721 it was 3.8 µM; in series [3], 24.4 µM; in the series with L02, 15.4 µM. In addition, in the series with RAW264.7 [4], the Activity result is “Non-Toxic”. Also, the inhibition at 5 µM in the series with RAW264.7 [5] was 87.5%; with RAW264.7 [6], 81.7%.
